# From ChEMBL document CHEMBL1121378, “Lipophilic and hydrophilic esters of 4-acetyl-2-(2-hydroxyethyl)-5,6-bis(4-chlorophenyl)-2H-pyridazin-3-one as antihypertensive agents” (1980)
# Tests used:
# Rattus norvegicus [1] = assay: Antihypertensive activity in spontaneously hypertensive rats was measured as average blood pressure at 50 mg/kg, po after 4 hours of postdose-2; assay type: functional
# Summary of the method: (§1)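 Spontaneously hypertensive rats dosed orally twice. Average blood pressure (mmHg) recorded before dosing and at 4 h and 24 h after the first dose and after the second dose. Postdose values checked for significant lowering against predose.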
# Rattus norvegicus [2] = assay: Antihypertensive activity in spontaneously hypertensive rats was measured as average blood pressure at 50 mg/kg, p.o. before predose; assay type: functional; settings: route oral; summary of the method: as §1
# Rattus norvegicus [3] = assay: Antihypertensive activity in spontaneously hypertensive rats was measured as average blood pressure at 50 mg/kg, p.o. after 24 hours of postdose-2; assay type: functional; settings: route oral; summary of the method: as §1
# Rattus norvegicus [4] = assay: Antihypertensive activity in spontaneously hypertensive rats was measured as average blood pressure at 50 mg/kg, p.o. after 4 hours of postdose-1; assay type: functional; settings: route oral; summary of the method: as §1
# Rattus norvegicus [5] = assay: Antihypertensive activity in spontaneously hypertensive rats was measured as average blood pressure at 50 mg/kg, p.o. after 24 hours of postdose-1; assay type: functional; settings: route oral; summary of the method: as §1
# Rattus norvegicus [6] = assay: Antihypertensive activity in spontaneously hypertensive rats was measured as average blood pressure at 100 mg/kg, p.o. after 24 hours of postdose-1; assay type: functional; settings: route oral
# Summary of the method: (§2)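 SHR model with two successive doses, designated dose 1 and dose 2. Group-average blood pressure in mmHg was recorded before dosing and at 4 h and 24 h after each dose. The route is oral unless marked intra-arterial or subcutaneous. A table footnote marks doses that gave no significant lowering at 4 or 24 h postdose.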
# Rattus norvegicus [7] = assay: Antihypertensive activity in spontaneously hypertensive rats was measured as average blood pressure at 100 mg/kg, p.o. after 24 hours of postdose-2; assay type: functional; settings: route oral; summary of the method: as §2
# Rattus norvegicus [8] = assay: Antihypertensive activity in spontaneously hypertensive rats was measured as average blood pressure at 4 mg/kg, po after 24 hours of postdose-1; assay type: functional; summary of the method: as §2
# Rattus norvegicus [9] = assay: Antihypertensive activity in spontaneously hypertensive rats was measured as average blood pressure at 4 mg/kg, p.o. after 24 hours of postdose-2; assay type: functional; settings: route oral; summary of the method: as §2
# Rattus norvegicus [10] = assay: Antihypertensive activity in spontaneously hypertensive rats was measured as average blood pressure at 4 mg/kg, p.o. after 4 hours of postdose-1; assay type: functional; settings: route oral; summary of the method: as §2
# Rattus norvegicus [11] = assay: Antihypertensive activity in spontaneously hypertensive rats was measured as average blood pressure at 4 mg/kg, p.o. after 4 hours of postdose-2; assay type: functional; settings: route oral; summary of the method: as §2
# Rattus norvegicus [12] = assay: Antihypertensive activity in spontaneously hypertensive rats was measured as average blood pressure at 4 mg/kg, po before predose; assay type: functional; summary of the method: as §2
# Rattus norvegicus [13] = assay: Antihypertensive activity in spontaneously hypertensive rats was measured as average blood pressure at 100 mg/kg, p.o. after 4 hours of postdose-1; assay type: functional; settings: route oral; summary of the method: as §2
# Rattus norvegicus [14] = assay: Antihypertensive activity in spontaneously hypertensive rats was measured as average blood pressure at 100 mg/kg, p.o. after 4 hours of postdose-2; assay type: functional; settings: route oral; summary of the method: as §2
# Rattus norvegicus [15] = assay: Antihypertensive activity in spontaneously hypertensive rats was measured as average blood pressure at 100 mg/kg, p.o. before predose; assay type: functional; settings: route oral; summary of the method: as §2
# Rattus norvegicus [16] = assay: Antihypertensive activity in spontaneously hypertensive rats was measured as average blood pressure at 12 mg/kg, p.o. after 24 hours of postdose-1; assay type: functional; settings: route oral; summary of the method: as §2
# Rattus norvegicus [17] = assay: Antihypertensive activity in spontaneously hypertensive rats was measured as average blood pressure at 12 mg/kg, p.o. after 24 hours of postdose-2; assay type: functional; settings: route oral; summary of the method: as §2
# Rattus norvegicus [18] = assay: Antihypertensive activity in spontaneously hypertensive rats was measured as average blood pressure at 12 mg/kg, p.o. after 4 hours of postdose-1; assay type: functional; settings: route oral; summary of the method: as §2
# Rattus norvegicus [19] = assay: Antihypertensive activity in spontaneously hypertensive rats was measured as average blood pressure at 12 mg/kg, p.o. after 4 hours of postdose-2; assay type: functional; settings: route oral; summary of the method: as §2
# Rattus norvegicus [20] = assay: Antihypertensive activity in spontaneously hypertensive rats was measured as average blood pressure at 12 mg/kg, p.o. before predose; assay type: functional; settings: route oral; summary of the method: as §2
# Rattus norvegicus [21] = assay: Antihypertensive activity in spontaneously hypertensive rats was measured as average blood pressure at 17 mg/kg, p.o. after 24 hours of postdose-1; assay type: functional; settings: route oral; summary of the method: as §2
# Rattus norvegicus [22] = assay: Antihypertensive activity in spontaneously hypertensive rats was measured as average blood pressure at 17 mg/kg, p.o. before predose; assay type: functional; settings: route oral; summary of the method: as §2
# Rattus norvegicus [23] = assay: Antihypertensive activity in spontaneously hypertensive rats was measured as average blood pressure at 17 mg/kg, p.o. after 4 hours of postdose-2; assay type: functional; settings: route oral; summary of the method: as §2
# Rattus norvegicus [24] = assay: Antihypertensive activity in spontaneously hypertensive rats was measured as average blood pressure at 17 mg/kg, p.o. after 24 hours of postdose-2; assay type: functional; settings: route oral; summary of the method: as §2
# Rattus norvegicus [25] = assay: Antihypertensive activity in spontaneously hypertensive rats was measured as average blood pressure at 17 mg/kg, p.o. after 4 hours of postdose-1; assay type: functional; settings: route oral; summary of the method: as §2
# Rattus norvegicus [26] = assay: Antihypertensive activity in spontaneously hypertensive rats was measured as average blood pressure at 10 mg/kg, p.o. before predose; assay type: functional; settings: route oral; summary of the method: as §2
# Rattus norvegicus [27] = assay: Antihypertensive activity in spontaneously hypertensive rats was measured as average blood pressure at 10 mg/kg, p.o. after 24 hours of postdose-2; assay type: functional; settings: route oral; summary of the method: as §2
# Rattus norvegicus [28] = assay: Antihypertensive activity in spontaneously hypertensive rats was measured as average blood pressure at 10 mg/kg, p.o. after 4 hours of postdose-1; assay type: functional; settings: route oral; summary of the method: as §2
# Rattus norvegicus [29] = assay: Antihypertensive activity in spontaneously hypertensive rats was measured as average blood pressure at 10 mg/kg, p.o. after 24 hours of postdose-1; assay type: functional; settings: route oral; summary of the method: as §2
# Rattus norvegicus [30] = assay: Antihypertensive activity in spontaneously hypertensive rats was measured as average blood pressure at 10 mg/kg, p.o. after 4 hours of postdose-2; assay type: functional; settings: route oral; summary of the method: as §2
# Rattus norvegicus [31] = assay: Antihypertensive activity in spontaneously hypertensive rats was measured as average blood pressure at 30 mg/kg, p.o. after 24 hours of postdose-1; assay type: functional; settings: route oral; summary of the method: as §2
# Rattus norvegicus [32] = assay: Antihypertensive activity in spontaneously hypertensive rats was measured as average blood pressure at 30 mg/kg, po after 24 hours of postdose-2; assay type: functional; summary of the method: as §2
# Rattus norvegicus [33] = assay: Antihypertensive activity in spontaneously hypertensive rats was measured as average blood pressure at 30 mg/kg, p.o. after 4 hours of postdose-2; assay type: functional; settings: route oral; summary of the method: as §2
# Rattus norvegicus [34] = assay: Antihypertensive activity in spontaneously hypertensive rats was measured as average blood pressure at 30 mg/kg, po before predose; assay type: functional; summary of the method: as §2
# Rattus norvegicus [35] = assay: Antihypertensive activity in spontaneously hypertensive rats was measured as average blood pressure at 15 mg/kg, ia after 24 hours of postdose-1; assay type: functional; settings: route intra-arterial; summary of the method: as §2
# Rattus norvegicus [36] = assay: Antihypertensive activity in spontaneously hypertensive rats was measured as average blood pressure at 15 mg/kg, ia after 4 hours of postdose-1; assay type: functional; settings: route intra-arterial; summary of the method: as §2
# Rattus norvegicus [37] = assay: Antihypertensive activity in spontaneously hypertensive rats was measured as average blood pressure at 15 mg/kg, sc after 24 hours of postdose-1; assay type: functional; settings: route subcutaneous; summary of the method: as §2
# Rattus norvegicus [38] = assay: Antihypertensive activity in spontaneously hypertensive rats was measured as average blood pressure at 15 mg/kg, sc after 24 hours of postdose-2; assay type: functional; settings: route subcutaneous; summary of the method: as §2
# Rattus norvegicus [39] = assay: Antihypertensive activity in spontaneously hypertensive rats was measured as average blood pressure at 15 mg/kg, sc after 4 hours of postdose-1; assay type: functional; settings: route subcutaneous; summary of the method: as §2
# Rattus norvegicus [40] = assay: Antihypertensive activity in spontaneously hypertensive rats was measured as average blood pressure at 15 mg/kg, sc after 4 hours of postdose-2; assay type: functional; settings: route subcutaneous; summary of the method: as §2
# Rattus norvegicus [41] = assay: Antihypertensive activity in spontaneously hypertensive rats was measured as average blood pressure at 15 mg/kg, sc before predose subcutaneous; assay type: functional; summary of the method: as §2
# Rattus norvegicus [42] = assay: Antihypertensive activity in spontaneously hypertensive rats was measured as average blood pressure at 15 mg/kg, ia after 4 hours of postdose-2; assay type: functional; settings: route intra-arterial; summary of the method: as §2
# Rattus norvegicus [43] = assay: Antihypertensive activity in spontaneously hypertensive rats was measured as average blood pressure at 15 mg/kg, ia before predose intra arterial.; assay type: functional, Artery; summary of the method: as §2
compound,measurement,setting,value
N=C(N)NCCN1CCCCCCC1 [GUANETHIDINE],BP,Rattus norvegicus [1],138 mmHg
same,BP,Rattus norvegicus [2],187 mmHg
same,BP,Rattus norvegicus [3],186 mmHg
same,BP,Rattus norvegicus [4],154 mmHg
same,BP,Rattus norvegicus [5],166 mmHg
CC(=O)c1c(-c2ccc(Cl)cc2)c(-c2ccc(Cl)cc2)nn(CCOC(=O)CN)c1=O.Cl,BP,Rattus norvegicus [6],131 mmHg
same,BP,Rattus norvegicus [7],166 mmHg
same,BP,Rattus norvegicus [8],189 mmHg
same,BP,Rattus norvegicus [9],175 mmHg
same,BP,Rattus norvegicus [10],162 mmHg
same,BP,Rattus norvegicus [11],161 mmHg
same,BP,Rattus norvegicus [12],184 mmHg
same,BP,Rattus norvegicus [13],138 mmHg
same,BP,Rattus norvegicus [14],124 mmHg
same,BP,Rattus norvegicus [15],178 mmHg
same,BP,Rattus norvegicus [16],161 mmHg
same,BP,Rattus norvegicus [17],164 mmHg
same,BP,Rattus norvegicus [18],164 mmHg
same,BP,Rattus norvegicus [19],153 mmHg
same,BP,Rattus norvegicus [20],199 mmHg
Br.Br.CC(=O)c1c(-c2ccc(Cl)cc2)c(-c2ccc(Cl)cc2)nn(CCOC(=O)C(N)CCCCN)c1=O (stereo unspecified),BP,Rattus norvegicus [2],231 mmHg
same,BP,Rattus norvegicus [4],179 mmHg
same,BP,Rattus norvegicus [21],162 mmHg
same,BP,Rattus norvegicus [22],189 mmHg
same,BP,Rattus norvegicus [5],173 mmHg
same,BP,Rattus norvegicus [23],143 mmHg
same,BP,Rattus norvegicus [24],175 mmHg
same,BP,Rattus norvegicus [25],165 mmHg
CC(=O)OCCn1nc(-c2ccc(Cl)cc2)c(-c2ccc(Cl)cc2)c(C(C)=O)c1=O,BP,Rattus norvegicus [26],183 mmHg
same,BP,Rattus norvegicus [27],176 mmHg
same,BP,Rattus norvegicus [28],162 mmHg
same,BP,Rattus norvegicus [29],181 mmHg
same,BP,Rattus norvegicus [30],149 mmHg
same,BP,Rattus norvegicus [6],132 mmHg
same,BP,Rattus norvegicus [7],143 mmHg
same,BP,Rattus norvegicus [31],165 mmHg
same,BP,Rattus norvegicus [32],152 mmHg
same,BP,Rattus norvegicus [33],140 mmHg
same,BP,Rattus norvegicus [34],183 mmHg
same,BP,Rattus norvegicus [13],150 mmHg
same,BP,Rattus norvegicus [14],122 mmHg
same,BP,Rattus norvegicus [15],182 mmHg
CC(=O)c1c(-c2ccc(Cl)cc2)c(-c2ccc(Cl)cc2)nn(CCOC(=O)C(N)CCCCN)c1=O.Cl.Cl (stereo unspecified),BP,Rattus norvegicus [35],159 mmHg
same,BP,Rattus norvegicus [36],183 mmHg
same,BP,Rattus norvegicus [37],171 mmHg
same,BP,Rattus norvegicus [38],185 mmHg
same,BP,Rattus norvegicus [39],169 mmHg
same,BP,Rattus norvegicus [40],166 mmHg
same,BP,Rattus norvegicus [41],181 mmHg
same,BP,Rattus norvegicus [42],171 mmHg
same,BP,Rattus norvegicus [43],199 mmHg
